Measurements from different studies.
Protocols differ between the studies behind these lines.
Organism: Plasmodium falciparum
Read-out: parasite growth

O=C(/C=C/c1cn(Cc2cn(-c3ccnc4cc(Cl)ccc34)nn2)c2ccccc12)c1ccccc1Br
inhibition (SYBR Green; 3D7; 10 µM, blood stage): 47.4%

Cn1cc2c3c1C(=O)C(NCCc1ccc(O)cc1)=CC3=NCC2
IC50 (SYBR Green; W2; blood stage): 5010 nM

CCOCC(=O)N1CCC[C@H](C(=O)NCc2nc(-c3ccc(C)nc3)cs2)C1
EC50 (SYBR Green; DD2; 72 h, blood stage): 5 nM

O=C(/C=C/c1cn(Cc2cn(-c3ccnc4cc(Cl)ccc34)nn2)c2ccccc12)c1ccc(Br)cc1
inhibition (SYBR Green; 3D7; 10 µM, blood stage): 37.4%

CCN(CC)CCCC(C)Nc1ccnc2cc(Cl)ccc12 (stereo not shown)
IC50 (SYBR Green; 3D7; 96 h, blood stage): 4.8 nM

O=C1C(NCCc2ccc(O)cc2)=CC2=NCCc3c[nH]c1c32
IC50 (SYBR Green; W2; blood stage): 476 nM

COCC(=O)N1CCCC(C(=O)NCc2nc(-c3ccccc3)cs2)C1 (racemic)
EC50 (SYBR Green; DD2; 72 h, blood stage): 140 to 190 nM

O=C1C(NCCc2c[nH]c3ccccc23)=CC2=NCCc3c[nH]c1c32
IC50 (SYBR Green; W2; blood stage): 716 nM

COCC(=O)N1CCC[C@H](C(=O)NCc2nc(-c3ccc(OC)cc3)cs2)C1
EC50 (SYBR Green; DD2; 72 h, blood stage): 20 nM

O=C1c2[nH]cc3c2C(=NCC3)c2c(-c3ccc(O)cc3)c[nH]c21
IC50 (SYBR Green; W2; blood stage): 4540 nM

O=C(/C=C/c1cn(Cc2cn(-c3ccnc4cc(Cl)ccc34)nn2)c2ccccc12)c1cccc([N+](=O)[O-])c1
inhibition (SYBR Green; 3D7; 5 µM, blood stage): 4.82%

COC(CNC1=CC2=NCCc3c[nH]c(c32)C1=O)c1c[nH]c2ccccc12 (stereo not shown)
IC50 (SYBR Green; W2; blood stage): 1120 nM

O=C(/C=C/c1cn(Cc2cn(-c3ccnc4cc(Cl)ccc34)nn2)c2ccccc12)c1ccccc1[N+](=O)[O-]
inhibition (SYBR Green; 3D7; 5 µM, blood stage): -5.03%

COCC(=O)N1CCC[C@H](C(=O)NCc2nc(-c3cccnc3)cs2)C1
EC50 (SYBR Green; DD2; 72 h, blood stage): 92 nM

O=C(/C=C/c1cn(Cc2cn(-c3ccnc4cc(Cl)ccc34)nn2)c2ccccc12)c1cccs1
inhibition (SYBR Green; 3D7; 5 µM, blood stage): 32.1%

NC1=CC2=NCCc3c[nH]c(c32)C1=O
IC50 (SYBR Green; W2; blood stage): 294 nM

COc1ccccc1C(=O)/C=C/c1cn(Cc2cn(-c3ccnc4cc(Cl)ccc34)nn2)c2ccccc12
IC50 (SYBR Green; drug-resistant strain, blood stage): 3500 nM

CCOC(=O)C1=C(C)NC2=C(C(=O)OC(c3ccc(OC)c(OC)c3)C2)C1c1ccccc1C (mixture of isomers)
EC50 (SYBR Green; 3D7; blood stage): 40 to 190 nM

Cc1cc(Nc2ccc(S(F)(F)(F)(F)F)cc2)n2nc(C(C)(F)F)nc2n1
EC50 (3D7; blood stage): 8.4 nM
